Assay outcomes (PubChem BioAssay)
Hits are enriched below; roughly 3% of the tested compounds scored in any of these assays.
MEKK2mut PB1 HTS: MEK5 binding signal on mutant MEKK2 PB1, primary screen, biochemical, multiplex bead flow cytometry, Alexa488-MEK5 | percent response, % at 10 µM | Alexa488-MEK5 binding to MEKK2 mutant | actives 0.35% (n = 290,000); in the data active = percent response above about 24%, passing the limit was not always enough
UBC13 polyUb: UBC13 polyubiquitin chain formation inhibitors, primary screen, biochemical, TR-FRET, uHTS; Ubiquitin-conjugating enzyme E2 N (Homo sapiens), P61088; inhibition, % at 20 µM; actives 0.47% (n = 330,000); in the data active = inhibition above about 45%, passing the limit was not always enough
Apaf-1 inh: inhibitors of human Apaf-1 apoptosome, primary screen, biochemical, DEVD-Rh110 fluorescence, uHTS; AID 489030, 2010; inhibition, % at 20 µM; actives 0.71% (n = 330,000); Apoptotic protease-activating factor 1 (Homo sapiens), O14727; reconstituted apoptosome caspase-3 activity; active = inhibition of at least 40% at 20 µM;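 note: plate controls were DMSO wells for no effect and DEVD-CHO caspase inhibitor wells for full effect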
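Assay system – apoptosome proteins · Medium – Hepes buffer, pH 7.5 · Also added – cytochrome c with DEVD-Rh110 · Timing – 30 min compound preincubation, 50 min activation, room temperature · Detection – Rh110 fluorescence, excitation 480 nm, emission 540 nm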
MEKK2 WT-MEK5: modulators of MEK5 binding to wildtype MEKK2, primary screen, biochemical, multiplex bead flow cytometry, Alexa488-MEK5. Mitogen-activated protein kinase kinase kinase 2 (Homo sapiens), Q9Y2U5. Alexa488-MEK5 binding to MEKK2 WT; actives lie on both sides. binding response (% of control), % at 10 µM. actives 1.1% (n = 290,000). AID 1531, 2009; in the data active = binding response below about 67% or above about 130%
UCH37 DUB inh: inhibitors of human UCH37 deubiquitinase, primary screen, biochemical, Ub-AMC cleavage, fluorescence. actives 0.33% (n = 330,000). purified proteasome/UCH37. AID 588478, 2011. inhibition, % (test concentration not listed). Ubiquitin carboxyl-terminal hydrolase isozyme L5 (Homo sapiens), Q9Y5K5;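 active = mean inhibition over replicate wells above about 20%, limit read from the data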;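 note: 0% = compound-free wells with enzyme and 100% = wells lacking proteasome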
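System: Proteasome-associated human UCH37 deubiquitinase; Input: 0.15 nM proteasome in added enzyme buffer; Also added: Ub-AMC substrate from 1 µM stock; Incubation: 30 min compound-proteasome preincubation then 25 min substrate reaction, room temperature; Detection: fluorescence, ex 355 nm, em 460 nm; Read-out: % inhibition of Ub-AMC cleavage fluorescence; Benchmarks: no-proteasome and no-compound wells.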
MEKK3 PB1 HTS: modulators of MEKK3-MEK5 PB1 binding, primary screen, biochemical, wildtype MEKK3, multiplex bead flow cytometry, Alexa488-MEK5; actives 1.4% (n = 290,000); bead-based flow cytometry, Alexa488-MEK5 binding to MEKK3; actives lie on both sides; 0 = blocked by unlabeled MEK5, 100 = vehicle; AID 1529, 2009; binding response (% of control), % at 10 µM;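 active = binding response more than 3 SD above or below the average of its plate-row segment, actives on both sides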;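 note: Alexa488 bead fluorescence after subtracting the streptavidin-only scavenger bead signal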
Target sequence (Q99759 whole entry, looked up): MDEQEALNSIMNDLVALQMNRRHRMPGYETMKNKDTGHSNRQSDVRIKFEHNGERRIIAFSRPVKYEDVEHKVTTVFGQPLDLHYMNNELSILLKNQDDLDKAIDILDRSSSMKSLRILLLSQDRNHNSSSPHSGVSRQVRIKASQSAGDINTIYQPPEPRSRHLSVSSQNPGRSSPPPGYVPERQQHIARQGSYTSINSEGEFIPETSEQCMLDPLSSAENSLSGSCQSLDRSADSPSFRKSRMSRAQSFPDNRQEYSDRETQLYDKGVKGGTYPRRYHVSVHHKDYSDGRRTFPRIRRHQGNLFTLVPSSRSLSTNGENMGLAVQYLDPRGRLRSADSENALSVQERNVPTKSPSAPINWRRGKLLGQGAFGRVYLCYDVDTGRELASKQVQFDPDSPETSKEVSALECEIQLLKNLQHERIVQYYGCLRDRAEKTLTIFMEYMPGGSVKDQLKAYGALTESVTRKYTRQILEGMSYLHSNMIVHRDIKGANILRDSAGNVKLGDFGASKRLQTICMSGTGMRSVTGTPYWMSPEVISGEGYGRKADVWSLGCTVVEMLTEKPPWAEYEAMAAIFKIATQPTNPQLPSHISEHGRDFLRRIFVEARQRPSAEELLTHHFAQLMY
UCH37 confirm: retest of human UCH37 deubiquitinase inhibitors, confirmation, biochemical, Ub-AMC cleavage rate, fluorescence; shares compounds with UCH37 DUB inh; Proteasome-bound UCH37; inhibition, % at 20 µM; actives 27% (n = 480);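 active = average inhibition over replicates above about 50%, so the earlier screening hit is confirmed, limit read from the data; inactive = the rest, counted as false positives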;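 note: based on cleavage rate fitted by regression over a 30 min kinetic read; 0% = proteasome plus Ub-AMC and 100% = Ub-AMC without proteasome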
* = called active by the depositor; . = no result shown.

SMILES	MEKK2mut PB1 HTS	UBC13 polyUb	Apaf-1 inh	MEKK2 WT-MEK5	UCH37 DUB inh	MEKK3 PB1 HTS	UCH37 confirm
COc1ccc(OCC(O)Cn2c(=N)n(Cc3ccccc3)c3ccccc32)cc1 (stereo not given)	5	19	27	122	6	95	.
Cc1c(C(C)NC(=O)c2ccc3nc(Cc4ccccc4F)oc3c2)cnn1C (stereo not given)	4	4	6	103	4	103	.
CC(=O)N1C(=O)/C(=C2\SC(=S)N(c3c(C)n(C)n(-c4ccccc4)c3=O)C2=O)c2ccccc21	2	.	.	89	25*	97	45
CCC(C)c1ccc(OCC(=O)NNC(=O)C2CCCCC2)cc1 (stereo not given)	0	-9	-7	100	0	98	.
COc1ccc(C2=CC3=C(Br)C(=O)C(C)(OC(=O)c4cccs4)C(=O)C3=CO2)cc1 (stereo not given)	-2	-48	28	92	2	97	.
CC(=O)Nc1nc(SCC(=O)NCc2ccc(F)cc2)[nH]c(=O)c1NC(=O)c1cccs1	-9	3	-4	89	43*	80	9
COc1cccc(S(=O)(=O)N2CCOCC2)c1	-3	-8	-6	101	4	102	.
CCOc1cc(/C=N/NC(=O)c2ccc(-c3csc(Nc4ccc(C)cc4)n3)cc2)ccc1OCC(=O)O	-20	.	.	77	.	80	.
O=C(O)c1cccc(CN2C(=O)S/C(=C/c3ccccc3[N+](=O)[O-])C2=O)c1	12	-15	7	102	80*	102	35
O=C1C(Nc2ccccc2)=CC(=NS(=O)(=O)c2cccs2)c2ccccc21	.	.	.	.	78*	.	34
COc1ccc(NC(=O)C2CCCCN2N)cc1OC (stereo not given)	5	9	1	96	29*	94	46
CCNc1nnc(-c2ccncc2)s1	2	9	-6	107	-354	104	.
O=C(CSc1nncs1)Nc1nccs1	.	2	-4	.	-4	.	.
COc1ccc(S(=O)(=O)N2CCOCC2)cc1NC(=O)COC(=O)c1ccc([N+](=O)[O-])s1	.	-14	30	.	62*	.	7
O=C1C=C(NCc2ccccc2)c2ccccc2C1=O	-8	.	.	91	53*	98	12
N#Cc1ccc(C(=O)OCC(=O)NC(=O)NCc2ccccc2)cc1	.	2	0	.	-3	.	.
Cn1cc(/C=C/c2cc[n+](C)cc2)c2cc(F)ccc21	1	.	.	103	28*	95	34
O=C(Nc1ccc(-c2nnc3n2CCCCC3)cc1)c1ccco1	2	0	-13	97	3	95	.
O=S(=O)(Nc1cc(Sc2ncn[nH]2)c(O)c2ccccc12)c1ccccc1	-1	-56	94*	98	38*	116	70*
O=C(N=Nc1c(O)[nH]c2ccc([N+](=O)[O-])cc12)c1ccccc1[N+](=O)[O-]	-8	-19	5	95	61*	90	14
COc1cccc(CC2(CO)CCCN(C/C=C/c3ccccc3OC)C2)c1 (stereo not given)	3	13	2	115	4	103	.
Cc1cc(NC(=O)Nc2ccccc2F)ccc1Br	13	3	8	110	38*	110	17
CCOC(=O)C1(Cc2ccc(Cl)cc2)CCN(CCCn2cccn2)CC1	-10	-4	4	119	1	99	.
CCN1C(=O)/C(=C/C=C2/CCCN2C)OC1=S	-7	-15	6	90	29*	101	36
CCCCCc1ccc(-c2cn(Cc3ccc(C)cc3)nn2)cc1	-2	-23	11	92	35*	103	2
SMILES	MEKK2mut PB1 HTS	UBC13 polyUb	Apaf-1 inh	MEKK2 WT-MEK5	UCH37 DUB inh	MEKK3 PB1 HTS	UCH37 confirm
Cc1ccc(N2CC(C(=O)NCCC3=CCCCC3)CC2=O)cc1 (stereo not given)	.	-3	1	.	41*	.	55*
O=C(COC(=O)c1ccc([N+](=O)[O-])s1)Nc1ccc(F)cc1	.	-13	38	.	67*	.	77*
O=[N+]([O-])c1ccc(N=Nc2ccc(O)cc2O)cc1	8	-273	7	104	25*	99	46
CN(C)c1ccc(N/C(=N\S(=O)(=O)c2cccs2)c2ccccc2)cc1	18	-13	10	100	.	106	.
CC(C)CNc1nc(N)c([N+](=O)[O-])c(NCC2CCCO2)n1 (stereo not given)	-3	-1	7	94	7	95	.
COc1ccc(NC(=O)/C=C/c2c(Cl)nc3ccccn23)cc1	1	-41	17	98	37*	98	9
CC(=O)Nc1ccc(Oc2ncccn2)c(Cl)c1	8	2	-4	105	-1	106	.
O=C(CN(c1ccc(Cl)c(Cl)c1)S(=O)(=O)c1ccccc1)N1CCc2ccccc2C1	1	1	10	93	5	102	.
Cc1ccc(NC(=O)CN2C(=O)S/C(=C/c3ccc(O)c([N+](=O)[O-])c3)C2=O)cc1C	-12	-70	-16	88	28*	99	48
CCOc1ccccc1NC(=O)CSc1c(C)n[nH]c1C	3	6	-11	109	36*	105	8
NC1=C(Br)C(=O)c2ccccc2C1=O	2	-360	71*	97	34*	97	50
O=c1[nH]c(=S)[nH]c2c1C(c1ccc(Br)cc1)c1c([nH]c(=S)[nH]c1=O)O2	7	.	.	100	27*	109	38
CC1(C)Cc2ccccc2C(c2cc3ccccc3oc2=O)=N1	-2	5	-6	104	36*	99	-4
O=S(=O)(/C=C/c1ccccc1)N1CCN(c2ccccc2)CC1	6	-5	3	105	4	105	.
C[C@H]1COC2=C1C(=O)C(=O)c1c2ccc2c1CCCC2(C)C	-4	.	.	90	41*	95	75*
O=[N+]([O-])c1ccc(O)c(C=NNc2ccc(S(=O)(=O)O)cc2)c1	.	.	.	.	25*	.	15
CSCCC(NC(=O)c1cccc(S(=O)(=O)N2CCOCC2)c1)C(=O)Nc1ccc(F)cc1 (stereo not given)	1	-10	0	100	0	97	.
CC(Oc1ccccc1)C(=O)N=Nc1c(O)[nH]c2ccc([N+](=O)[O-])cc12 (stereo not given)	6	-18	18	111	67*	110	46
